Data reported in ChEMBL document CHEMBL1128719, “The synthesis, structure-activity, and structure-side effect relationships of a series of 8-alkoxy- and 5-amino-8-alkoxyquinolone antibacterial agents” (J Med Chem, 1995).
≈ marks a conversion by molar mass, not a printed value.

Assays:
Escherichia coli [1] = experiment: In vitro antibacterial activity was tested for Escherichia coli H560; format: functional
How it was run: (§1)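 Microtitration (microdilution) MIC determination in μg/mL against a panel of Gram-positive, Gram-negative and anaerobic organisms. Values come from duplicate or triplicate experiments and are stated accurate to ±50%.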

Staphylococcus aureus [2] = experiment: In vitro antibacterial activity was tested for Staphylococcus aureus UC-76; format: functional; how it was run: as §1
Bacteroides fragilis = experiment: In vitro antibacterial activity against Bacteroides fragilis BFA; format: functional; how it was run: as §1
Streptococcus pyogenes = experiment: In vitro antibacterial activity was tested for Streptococcus pyogenes C203; format: functional; how it was run: as §1
Streptococcus pneumoniae = experiment: In vitro antibacterial activity was tested for Streptococcus pneumoniae SV-1; format: functional; how it was run: as §1
Cutibacterium acnes = experiment: In vitro antibacterial activity was tested for Propion acnes PA5-1; format: functional; how it was run: as §1
Enterobacter cloacae = experiment: In vitro antibacterial activity was tested for Enterobacter cloacae HA2646; format: functional
[3] = test system: Peptoniphilus asaccharolyticus; experiment: In vitro antibacterial activity was tested for Pepto asac PA 3-1; format: functional; how it was run: as §1
Escherichia coli [4] = experiment: In vitro antibacterial activity was tested for Escherichia coli Vogel; format: functional; how it was run: as §1
Pseudomonas aeruginosa = experiment: In vitro antibacterial activity was tested for Pseudomonas aeruginosa UI-18; format: functional; how it was run: as §1
Clostridioides difficile = experiment: In vitro antibacterial activity was tested for Clostridium diff CD1-1; format: functional
Klebsiella pneumoniae = experiment: In vitro antibacterial activity was tested for Klebsiella pneumoniae MGH-2; format: functional; how it was run: as §1
Enterococcus faecalis = experiment: In vitro antibacterial activity was tested for Streptococcus faecalis MGH-2; format: functional; how it was run: as §1
V79 = experiment: Clonogenic cytotoxicity against Chinese hamster V-79 cells; format: functional, cell-based; conditions: Cricetulus griseus
Clostridium perfringens = experiment: In vitro antibacterial activity against Clostridium perfringens CP 3-1; format: functional
Providencia rettgeri = experiment: In vitro antibacterial activity was tested for Providencia rettgeri H1771; format: functional; how it was run: as §1
Staphylococcus aureus [5] = experiment: In vitro antibacterial activity was tested for Staphylococcus aureus H228; format: functional; how it was run: as §1

| Compound | MIC (Escherichia coli [1]) [mg/L] | MIC (Staphylococcus aureus [2]) [mg/L] | MIC (Bacteroides fragilis) [mg/L] | MIC (Streptococcus pyogenes) [mg/L] | MIC (Streptococcus pneumoniae) [mg/L] | MIC (Cutibacterium acnes) [mg/L] | MIC (Enterobacter cloacae) [mg/L] | MIC [3] [mg/L] | MIC (Escherichia coli [4]) [mg/L] | MIC (Pseudomonas aeruginosa) [mg/L] | MIC (Clostridioides difficile) [mg/L] | MIC (Klebsiella pneumoniae) [mg/L] | MIC (Enterococcus faecalis) [mg/L] | IC50 (V79) [mg/L] | MIC (Clostridium perfringens) [mg/L] | MIC (Providencia rettgeri) [mg/L] | MIC (Staphylococcus aureus [5]) [mg/L] |
| --- | --- | --- | --- | --- | --- | --- | --- | --- | --- | --- | --- | --- | --- | --- | --- | --- | --- |
| COc1c(N2CCC(C)(CN)C2)c(F)c(N)c2c(=O)c(C(=O)O)cn(C3CC3)c12 (stereo unspecified) | 0.05 (≈ 0.124 µM) | 0.006 (≈ 0.0148 µM) | 1.6 (≈ 3.96 µM) | 0.025 (≈ 0.0618 µM) | 0.013 (≈ 0.0321 µM) | 1.6 (≈ 3.96 µM) | 0.1 (≈ 0.247 µM) | 0.8 (≈ 1.98 µM) | 0.1 (≈ 0.247 µM) | 3.1 (≈ 7.66 µM) | 1.6 (≈ 3.96 µM) | 0.2 (≈ 0.495 µM) | 0.05 (≈ 0.124 µM) | 140 (≈ 346 µM) | 0.8 (≈ 1.98 µM) | 0.8 (≈ 1.98 µM) | 0.025 (≈ 0.0618 µM) |
| CCOc1c(N2CCCC(CN)C2)c(F)cc2c(=O)c(C(=O)O)cn(C3CC3)c12 (stereo unspecified) | 0.1 (≈ 0.248 µM) | 0.013 (≈ 0.0322 µM) | 3.1 (≈ 7.68 µM) | 0.025 (≈ 0.062 µM) | 0.025 (≈ 0.062 µM) | 3.1 (≈ 7.68 µM) | 0.4 (≈ 0.991 µM) | 0.4 (≈ 0.991 µM) | 0.2 (≈ 0.496 µM) | > 3.1 | 3.1 (≈ 7.68 µM) | 0.8 (≈ 1.98 µM) | 0.05 (≈ 0.124 µM) | 63 (≈ 156 µM) | 0.4 (≈ 0.991 µM) | > 3.1 | 0.05 (≈ 0.124 µM) |
| CCOc1c(N2CCNC(C)C2)c(F)cc2c(=O)c(C(=O)O)cn(C3CC3)c12 (stereo unspecified) | 0.05 (≈ 0.128 µM) | 0.05 (≈ 0.128 µM) | 3.1 (≈ 7.96 µM) | 0.2 (≈ 0.514 µM) | 0.05 (≈ 0.128 µM) | 3.1 (≈ 7.96 µM) | 0.1 (≈ 0.257 µM) | 1.6 (≈ 4.11 µM) | 0.1 (≈ 0.257 µM) | 3.1 (≈ 7.96 µM) | 6.3 (≈ 16.2 µM) | 0.2 (≈ 0.514 µM) | 0.2 (≈ 0.514 µM) |  | 0.8 (≈ 2.05 µM) | 0.4 (≈ 1.03 µM) | 0.2 (≈ 0.514 µM) |
| CCOc1c(N2CCC(C)(CN)C2)c(F)c(N)c2c(=O)c(C(=O)O)cn(C3CC3)c12 (stereo unspecified) | 0.1 (≈ 0.239 µM) | 0.025 (≈ 0.0597 µM) | 3.1 (≈ 7.41 µM) | 0.1 (≈ 0.239 µM) | 0.05 (≈ 0.119 µM) | 3.1 (≈ 7.41 µM) | 0.4 (≈ 0.956 µM) | 0.8 (≈ 1.91 µM) | 0.2 (≈ 0.478 µM) | 3.1 (≈ 7.41 µM) | 6.3 (≈ 15.1 µM) | 0.8 (≈ 1.91 µM) | 0.1 (≈ 0.239 µM) |  | 0.4 (≈ 0.956 µM) | 1.6 (≈ 3.82 µM) | 0.1 (≈ 0.239 µM) |
| COc1c(N2CCC(CN)C2)c(F)cc2c(=O)c(C(=O)O)cn(C3CC3)c12 (stereo unspecified) | 0.025 (≈ 0.0666 µM) | 0.003 (≈ 0.00799 µM) | 0.2 (≈ 0.533 µM) | 0.003 (≈ 0.00799 µM) | 0.003 (≈ 0.00799 µM) | 0.2 (≈ 0.533 µM) | 0.05 (≈ 0.133 µM) | 0.2 (≈ 0.533 µM) | 0.05 (≈ 0.133 µM) | 0.8 (≈ 2.13 µM) | 0.2 (≈ 0.533 µM) | 0.1 (≈ 0.266 µM) | 0.013 (≈ 0.0346 µM) |  | 0.1 (≈ 0.266 µM) | 0.1 (≈ 0.266 µM) | 0.025 (≈ 0.0666 µM) |
| COc1c(N2CCN(C)CC2)c(F)cc2c(=O)c(C(=O)O)cn(C3CC3)c12 | 0.1 (≈ 0.266 µM) | 0.05 (≈ 0.133 µM) | 0.2 (≈ 0.533 µM) | 0.1 (≈ 0.266 µM) | 0.1 (≈ 0.266 µM) | 0.4 (≈ 1.07 µM) | 0.1 (≈ 0.266 µM) | 1.6 (≈ 4.26 µM) | 0.1 (≈ 0.266 µM) | 0.8 (≈ 2.13 µM) | 0.8 (≈ 2.13 µM) | 0.2 (≈ 0.533 µM) | 0.2 (≈ 0.533 µM) |  | 0.2 (≈ 0.533 µM) | 0.4 (≈ 1.07 µM) | 0.1 (≈ 0.266 µM) |
| CCNCC1CCN(c2c(F)cc3c(=O)c(C(=O)O)cn(C4CC4)c3c2OC)C1 (stereo unspecified) | 0.05 (≈ 0.124 µM) | 0.006 (≈ 0.0149 µM) | 0.4 (≈ 0.991 µM) | 0.013 (≈ 0.0322 µM) | 0.013 (≈ 0.0322 µM) | 0.4 (≈ 0.991 µM) | 0.1 (≈ 0.248 µM) | 0.2 (≈ 0.496 µM) | 0.1 (≈ 0.248 µM) | 1.6 (≈ 3.97 µM) | 0.2 (≈ 0.496 µM) | 0.2 (≈ 0.496 µM) | 0.025 (≈ 0.062 µM) |  | 0.05 (≈ 0.124 µM) | 0.4 (≈ 0.991 µM) | 0.025 (≈ 0.062 µM) |
| CCOc1c(N2CCCC(N)C2)c(F)c(N)c2c(=O)c(C(=O)O)cn(C3CC3)c12 (stereo unspecified) | 0.1 (≈ 0.247 µM) | 0.013 (≈ 0.0321 µM) | 3.1 (≈ 7.66 µM) | 0.05 (≈ 0.124 µM) | 0.025 (≈ 0.0618 µM) | 3.1 (≈ 7.66 µM) | 0.2 (≈ 0.495 µM) | 0.8 (≈ 1.98 µM) | 0.2 (≈ 0.495 µM) | 3.1 (≈ 7.66 µM) | 6.3 (≈ 15.6 µM) | 0.4 (≈ 0.989 µM) | 0.1 (≈ 0.247 µM) |  | 0.4 (≈ 0.989 µM) | 0.8 (≈ 1.98 µM) | 0.05 (≈ 0.124 µM) |
| COc1c(N2CC[C@H](N)C2)c(F)cc2c(=O)c(C(=O)O)cn(C3CC3)c12 | 0.025 (≈ 0.0692 µM) | 0.013 (≈ 0.036 µM) | 0.2 (≈ 0.553 µM) | 0.025 (≈ 0.0692 µM) | 0.025 (≈ 0.0692 µM) | 0.4 (≈ 1.11 µM) | 0.025 (≈ 0.0692 µM) | 0.8 (≈ 2.21 µM) | 0.025 (≈ 0.0692 µM) | 0.4 (≈ 1.11 µM) | 0.2 (≈ 0.553 µM) | 0.05 (≈ 0.138 µM) | 0.05 (≈ 0.138 µM) | 32 (≈ 88.6 µM) | 0.2 (≈ 0.553 µM) | 0.1 (≈ 0.277 µM) | 0.05 (≈ 0.138 µM) |
| CCNCC1CCCN(c2c(F)cc3c(=O)c(C(=O)O)cn(C4CC4)c3c2OCC)C1 (stereo unspecified) | 0.8 (≈ 1.85 µM) | 0.05 (≈ 0.116 µM) | 3.1 (≈ 7.18 µM) | 0.1 (≈ 0.232 µM) | 0.1 (≈ 0.232 µM) | 3.1 (≈ 7.18 µM) | 1.6 (≈ 3.71 µM) | 0.4 (≈ 0.927 µM) | 0.8 (≈ 1.85 µM) | > 3.1 | 3.1 (≈ 7.18 µM) | 3.1 (≈ 7.18 µM) | 0.2 (≈ 0.463 µM) | 460 (≈ 1070 µM) | 0.4 (≈ 0.927 µM) | > 3.1 | 0.2 (≈ 0.463 µM) |
| COc1c(N2CCCC(CN)C2)c(F)c(N)c2c(=O)c(C(=O)O)cn(C3CC3)c12 (stereo unspecified) | 0.1 (≈ 0.247 µM) | 0.006 (≈ 0.0148 µM) | 3.1 (≈ 7.66 µM) | 0.025 (≈ 0.0618 µM) | 0.025 (≈ 0.0618 µM) | 1.6 (≈ 3.96 µM) | 0.2 (≈ 0.495 µM) | 0.8 (≈ 1.98 µM) | 0.1 (≈ 0.247 µM) | 3.1 (≈ 7.66 µM) | 1.6 (≈ 3.96 µM) | 0.4 (≈ 0.989 µM) | 0.025 (≈ 0.0618 µM) | 140 (≈ 346 µM) | 0.2 (≈ 0.495 µM) | 0.8 (≈ 1.98 µM) | 0.05 (≈ 0.124 µM) |
